Experimental data taken from ChEMBL document CHEMBL1121812, “Promotion of carbohydrate oxidation in the heart by some phenylglyoxylic acids” (1981).

Columns and labels:
[1] = molecular target: T1, Pyruvate dehydrogenase kinase (Rattus norvegicus) (UniProt Q63065+A6IPZ9+Q64536+O54937); assay: Pyruvate dehydrogenase active/ Pyruvate dehydrogenase total was measured by sc administering the DCA in rat at a dose of 1.2 mmol/kg; type: functional, organism-based
How it was run: (§1)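 Hearts frozen in liquid N2, powdered, homogenized in ice-cold phosphate/EDTA/DTT/pyruvate medium. PDH active assayed directly; PDH total after 20 min at 30 °C with 5 mM MgCl2, 2.5 mM CaCl2. 14CO2 from 0.1 mM [1-14C]pyruvate with CoA, NAD, TPP at 30 °C; expressed as % PDH active/total; ≥3 rats/group.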

[2] = molecular target: T1, Pyruvate dehydrogenase kinase (Rattus norvegicus); assay: Pyruvate dehydrogenase activity in vivo was measured following subcutaneous administration of 1.2 mmol/kg; type: functional, organism-based; how it was run: as §1
[3] = molecular target: T1, Pyruvate dehydrogenase kinase (Rattus norvegicus); assay: Tested for pyruvate oxidation in rat diaphragm, measured as % conversion of [14C]pyruvate to 14CO2 at 0.5 mM concentration of DCA (dichloroacetic acid); type: functional, tissue-based
How it was run: (§2)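 Rat diaphragm cut into four portions, each weighed and preincubated 1 h at 37 °C in Krebs-Ringer bicarbonate, pH 7.4, gassed O2/CO2 (18:1), alone (control) or with compound. Then 4 mM (final) 1- or 2-14C sodium pyruvate added, 1 h at 37 °C. Stopped with H2SO4; 14CO2 trapped in hyamine hydroxide, scintillation counted. Tissue-free blanks included. Reported as percent stimulation versus control.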

[4] = molecular target: T1, Pyruvate dehydrogenase kinase (Rattus norvegicus); assay: Tested for pyruvate oxidation in rat diaphragm, measured as % conversion of [14C]pyruvate to 14CO2 at 2 mM concentration; type: functional, tissue-based; how it was run: as §2
[5] = molecular target: T1, Pyruvate dehydrogenase kinase (Rattus norvegicus); assay: Percent Stimulation of pyruvate oxidation in rat diaphragm was measured at 2 mM concentration of DCA (dichloroacetic acid); type: functional, tissue-based; how it was run: as §2
[6] = tested on: pyruvate dehydrogenase (Rattus norvegicus); assay: Tested for pyruvate oxidation in rat diaphragm, measured as % conversion of [14C]pyruvate to 14CO2 at 5 mM concentration
Rattus norvegicus [7] = organism: Rattus norvegicus; assay: (§3) Compound was tested in vitro for pyruvate oxidation in rat diaphragm, measured as % conversion of [14C]pyruvate to 14CO2 at 2 mM concentration of DCA (dichloroacetic acid); type: functional; how it was run: as §2
Rattus norvegicus [8] = organism: Rattus norvegicus; assay: as §3; type: functional; how it was run: as §2; remark: listed apart in the source
Rattus norvegicus [9] = organism: Rattus norvegicus; assay: Percent Stimulation of pyruvate oxidation in rat diaphragm by the compound was measured at 2 mM concentration; type: functional; how it was run: as §2
Rattus norvegicus [10] = assay: Pyruvate dehydrogenase active/ Pyruvate dehydrogenase total was measured by sc administering the compound in rat at a dose of 1.2 mmol/kg; type: functional; how it was run: as §1
Rattus norvegicus [11] = organism: Rattus norvegicus; assay: Percent Stimulation of pyruvate oxidation in Rat by the compound was measured at 2 mM concentration of DCA (dichloroacetic acid); type: functional; how it was run: as §2
Rattus norvegicus [12] = organism: Rattus norvegicus; assay: Percent Stimulation of pyruvate oxidation in Rat by the compound was measured at 0.5 mM concentration of DCA (dichloroacetic acid); type: functional; how it was run: as §2
Rattus norvegicus [13] = organism: Rattus norvegicus; assay: Percent stimulation of pyruvate oxidation in rat diaphragm by the compound was measured at 2 mM concentration; type: functional; how it was run: as §2
[14] = tested on: Pyruvate dehydrogenase complex (Rattus norvegicus); assay: Tested for pyruvate oxidation in rat diaphragm, measured as % conversion of [14C]pyruvate to 14CO2 at 2 mM concentration
Rattus norvegicus [15] = assay: Pyruvate dehydrogenase activity in vivo was measured following subcutaneous administration of 1.2 mmol/kg of the DCA in rat at a dose of 1.2 mmol/kg; type: functional; how it was run: as §1
Rattus norvegicus [16] = organism: Rattus norvegicus; assay: Compound was tested in vitro for pyruvate oxidation in Rat, measured as % conversion of [14C]pyruvate to 14CO2 at 0.5 mM concentration of DCA (dichloroacetic acid); type: functional; how it was run: as §2

SMILES: C=CCc1cc(C(=O)C(=O)O)ccc1O
- PDH active/PDH total [1]: 90%
- PDH active/PDH total [2]: 11%
- Stimulation [3]: 11%
- Stimulation [4]: 29%
- Stimulation [5]: 120%

SMILES: CC(C)Sc1ccc(C(=O)C(=O)O)cc1
- PDH active/PDH total [1]: 96%
- PDH active/PDH total [2]: 51%
- Stimulation [3]: 26%
- Stimulation [4]: 162%
- Stimulation [5]: 200%

SMILES: O=C(O)C(=O)c1cc(I)c(O)c(I)c1
- PDH active/PDH total [1]: 87%
- PDH active/PDH total [2]: 12%
- Stimulation [3]: 5%
- Stimulation [4]: 85%
- Stimulation [5]: 120%

SMILES: COc1ccc(C(N)C(=O)O)cc1 (stereo in doubt; D-28) [listing 1 of 2 here]
- PDH active/PDH total [1]: 87%
- PDH active/PDH total [2]: 11%
- Stimulation [6]: -14%

SMILES: O=C(O)C(=O)c1ccc(Cl)cc1
- Stimulation (Rattus norvegicus [7]): 48%
- Stimulation (Rattus norvegicus [8]): 82%
- Stimulation [6]: 71%

SMILES: CN(C)c1ccc(C(=O)C(=O)O)cc1
- Stimulation [3]: 1%
- Stimulation (Rattus norvegicus [9]): -5%
- Stimulation [5]: 156%
- Stimulation [6]: 16%

SMILES: O=C(O)C(=O)c1ccccc1
- PDH active/PDH total [1]: 87%
- PDH active/PDH total [2]: 38%
- Stimulation [3]: 42%
- Stimulation [4]: 85%
- Stimulation [5]: 219%

SMILES: COc1ccc(C(N)C(=O)O)cc1 (stereo in doubt; L-27) [listing 1 of 2 here]
- PDH active/PDH total [1]: 90%
- PDH active/PDH total [2]: 5%
- Stimulation [6]: 115%

SMILES: NC(C(=O)O)c1ccccc1 (stereo not given)
- PDH active/PDH total (Rattus norvegicus [10]): 13%
- Stimulation (Rattus norvegicus [11]): 90%

SMILES: COc1ccc(C(=O)C(=O)O)cc1
- PDH active/PDH total [1]: 97%
- PDH active/PDH total [2]: 49%
- Stimulation [3]: 62%
- Stimulation [4]: 132%
- Stimulation (Rattus norvegicus [9]): 132%
- Stimulation [5]: 161%

SMILES: CCCCSc1ccc(C(=O)C(=O)O)cc1
- PDH active/PDH total [1]: 96%
- PDH active/PDH total [2]: 14%
- Stimulation [3]: 76%
- Stimulation [4]: 113%
- Stimulation [5]: 200%

SMILES: Cc1ccc(C(N)C(=O)O)cc1 (stereo not given)
- Stimulation [3]: 24%
- Stimulation [4]: 36%
- Stimulation [5]: 95%

SMILES: N[C@H](C(=O)O)c1ccc(O)cc1 (stereo in doubt; L-25)
- PDH active/PDH total [1]: 87%
- PDH active/PDH total [2]: 82%

SMILES: O=C(O)C(=O)c1ccc(CO)cc1
- Stimulation [3]: 12%
- Stimulation [4]: 23%
- Stimulation [5]: 108%

SMILES: O=C(O)C(=O)c1ccc(O)cc1
- PDH active/PDH total [1]: 96%
- PDH active/PDH total [2]: 12%
- Stimulation [3]: 63%
- Stimulation (Rattus norvegicus [9]): 80%
- Stimulation [5]: 142%

SMILES: N[C@H](C(=O)O)c1ccc(O)cc1 (stereo in doubt; L-25) [OXFENICINE]
- Stimulation (Rattus norvegicus [12]): 84%
- Stimulation (Rattus norvegicus [11]): 123%
- Stimulation (Rattus norvegicus [13]): 136%

SMILES: COc1ccccc1C(=O)C(=O)O
- Stimulation (Rattus norvegicus [9]): -10%
- Stimulation [5]: 163%
- Stimulation [6]: -2%

SMILES: CCS(=O)(=O)Nc1ccc(C(=O)C(=O)O)cc1
- Stimulation [3]: 16%
- Stimulation [4]: 22%
- Stimulation [5]: 100%

SMILES: Cc1cc(C(=O)C(=O)O)ccc1O
- PDH active/PDH total [1]: 89%
- PDH active/PDH total [2]: 31%
- Stimulation [3]: 2%
- Stimulation [4]: 21%
- Stimulation [5]: 107%

SMILES: CSc1ccc(C(=O)C(=O)O)cc1
- PDH active/PDH total [1]: 82%
- PDH active/PDH total [2]: 69%
- Stimulation [5]: 101%
- Stimulation [14]: 123%
- Stimulation [6]: 154%

SMILES: COc1ccc(C(N)C(=O)O)cc1 (stereo in doubt; D-28) [listing 2 of 2 here]
- Stimulation (Rattus norvegicus [11]): 108%
- Stimulation (Rattus norvegicus [13]): 17%

SMILES: Cc1ccc(C(=O)C(=O)O)cc1
- PDH active/PDH total (Rattus norvegicus [15]): 97%
- PDH active/PDH total [2]: 50%
- Stimulation [3]: 20%
- Stimulation [4]: 43%
- Stimulation (Rattus norvegicus [7]): 100%

SMILES: NC(=O)c1ccc(C(=O)C(=O)O)cc1
- Stimulation (Rattus norvegicus [9]): 11%
- Stimulation [5]: 200%
- Stimulation [6]: 20%

SMILES: CSc1ccc(C(N)C(=O)O)cc1 (racemic)
- PDH active/PDH total [1]: 76%
- PDH active/PDH total [2]: 20%
- Stimulation (Rattus norvegicus [9]): 65%
- Stimulation [5]: 132%
- Stimulation [6]: 28%

SMILES: CCSc1ccc(C(=O)C(=O)O)cc1
- PDH active/PDH total [1]: 82%
- PDH active/PDH total [2]: 73%
- Stimulation [3]: 164%
- Stimulation [4]: 231%
- Stimulation [5]: 158%

SMILES: N[C@H](C(=O)O)c1ccc(O)cc1 (stereo in doubt; D-26) [OXFENICINE]
- Stimulation (Rattus norvegicus [11]): 130%
- Stimulation (Rattus norvegicus [13]): 26%

SMILES: N[C@H](C(=O)O)c1ccc(O)cc1 (stereo in doubt; D-26)
- PDH active/PDH total [1]: 87%
- PDH active/PDH total [2]: 26%

SMILES: NC(C(=O)O)c1ccc(Cl)cc1 (stereo not given)
- PDH active/PDH total [1]: 90%
- PDH active/PDH total [2]: 43%
- Stimulation [3]: 43%
- Stimulation [4]: 102%
- Stimulation [5]: 99%

SMILES: COc1ccc(C(N)C(=O)O)cc1 (stereo in doubt; L-27) [listing 2 of 2 here]
- Stimulation (Rattus norvegicus [16]): 79%
- Stimulation (Rattus norvegicus [11]): 122%
- Stimulation (Rattus norvegicus [13]): 124%

SMILES: CCSc1ccc(C(N)C(=O)O)cc1 (racemic)
- PDH active/PDH total [1]: 80%
- PDH active/PDH total [2]: 5%
- Stimulation (Rattus norvegicus [9]): 20%
- Stimulation [5]: 132%
- Stimulation [6]: 24%
